Bioassay records as filed in PubChem BioAssay.
EP2 modulator = EP2 receptor modulators, cAMP readout, primary screen, cell-based, HTRF cAMP, PGE2 stimulation; Prostaglandin E2 receptor EP2 subtype (Homo sapiens), P43116; 260,000 compounds, 0.83% hits; induction, % at 25 µM; EP2-expressing cells, cAMP HTRF FRET, PGE2 co-stimulation; AID 940, 2007;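 active means compounds whose cAMP rise, as percent of the full-agonist control response, exceeds 60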;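 further: rat C6 glioma line stably carrying human EP2 under a CMV promoter; the protocol text gives 20 µM as final concentration; 100% = response of wells given 1 µM PGE2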
Target sequence (P43116 whole entry, looked up): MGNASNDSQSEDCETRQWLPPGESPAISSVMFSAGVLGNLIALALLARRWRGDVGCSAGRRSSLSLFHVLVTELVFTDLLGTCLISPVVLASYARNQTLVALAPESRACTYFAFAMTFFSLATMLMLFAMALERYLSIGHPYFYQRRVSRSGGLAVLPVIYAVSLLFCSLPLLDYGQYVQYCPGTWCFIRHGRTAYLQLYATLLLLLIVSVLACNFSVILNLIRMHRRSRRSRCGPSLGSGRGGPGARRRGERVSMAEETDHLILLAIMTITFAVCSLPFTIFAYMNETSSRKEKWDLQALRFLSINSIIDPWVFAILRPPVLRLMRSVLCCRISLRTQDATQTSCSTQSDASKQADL
EP2 antag = human EP2 receptor antagonists, primary screen, TR-FRET cAMP, C6 glioma cells; inhibition, % at 25 µM; 260,000 compounds, 0.52% hits; C6 glioma cells expressing human EP2; cells stimulated with saturating PGE2;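 active means percent inhibition above 40 after rounding to a whole number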;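 further: rat C6 glioma host cells with rolipram phosphodiesterase inhibitor present; the protocol text gives 20 µM as final concentration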
RBBP9 inh = human RBBP9 inhibitors, primary screen, biochemical, fluorescence polarization, FP-Rh probe, HTS. inhibition, % at 7.94 µM. Serine hydrolase RBBP9 (Homo sapiens), O75884. recombinant RBBP9. 220,000 compounds, 0.2% hits;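 active means inhibition above the campaign mean of all tested compounds plus 3 SD, cut at about 14% in these data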;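 further: plate controls were DMSO wells with RBBP9 for no effect and wells lacking RBBP9 protein for full effect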
Target sequence (O75884 whole entry, looked up): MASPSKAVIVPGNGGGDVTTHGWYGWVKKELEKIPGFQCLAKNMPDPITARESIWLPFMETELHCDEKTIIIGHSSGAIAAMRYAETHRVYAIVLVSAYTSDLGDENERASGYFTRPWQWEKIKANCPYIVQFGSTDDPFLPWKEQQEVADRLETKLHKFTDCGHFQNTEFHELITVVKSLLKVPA
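system = RBBP9 protein | input = RBBP9 at 2.5 µM in dispensed solution, before mixing | measured by = fluorescence polarization (mP), excitation 525 nm, emission 598 nm | incubation = enzyme-compound preincubation 30 min, then probe labeling 45 min, 25 °C | buffer or medium = Tris-NaCl-Pluronic buffer, pH 8.0 | compound = single dose 7.94 µM | also added = FP-Rh probe, 375 nM dispensing solution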
ABCB1 inh = ABCB1 efflux pump inhibitors, primary screen, cell-based, multiplex, flow cytometry, ABCG2 counter-screen; ATP-dependent translocase ABCB1 (Homo sapiens), P08183; 190,000 compounds, 0.067% hits; CCRF-Adr cells, JC-1 efflux; inhibition, % at 6.6 µM; in the data active means inhibition above about 40%;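 further: 0% = vehicle and 100% = reference inhibitor; higher value means more JC-1 retained so stronger ABCB1 efflux block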
ABCG2 inh = ABCG2 efflux pump inhibitors, primary screen, multiplex with ABCB1, IgMXP3 cells, flow cytometry; JC-1 efflux; inhibition, % at 6.6 µM; 190,000 compounds, 0.1% hits;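 active means inhibition above 80%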;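 further: 0% = DMSO and 100% = nicardipine control wells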
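Assay system – ABCG2 IgMXP3 and barcoded ABCB1 CCRF-Adr cell mix · Input – 3 million cells/mL in well · Reagent – JC-1 fluorescent substrate · Compound – single test compound dose, 6.6 µM final · Timing – 10 min exposure at 25 °C with rotation, no wash · Detection – flow cytometry of retained JC-1 fluorescence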
* hit, by the source's call; ! = not confirmed by another sample. Most compounds without a hit are left out; they make up all but 1.5% or so of the library.

What do the screens show for `NC(=O)c1cc(-c2ccccc2)nc(N2CCCCCC2)n1`?
EP2 modulator: -17; EP2 antag: 10; RBBP9 inh: -3; ABCB1 inh: 1; ABCG2 inh: 4

Results for O=C1NC(=O)/C(=C/c2cccc([N+](=O)[O-])c2)N1 ?
EP2 modulator: -19; EP2 antag: 6; RBBP9 inh: 2

How did Cc1oc(C(=O)O)cc1CN do in these assays?
EP2 modulator: -10; EP2 antag: 13

How did O=C(N1CCCC1c1nc(-c2cnccn2)n[nH]1)C1(c2ccccc2)CCCC1 (configuration not stated) do in these assays?
EP2 modulator: -18; EP2 antag: 4

How did CCOC(=O)c1ccccc1NC(=O)c1c(O)c2ccccc2[nH]c1=O do in these assays?
EP2 modulator: 14; EP2 antag: 5

What do the screens show for `COCCn1c2ccccc2n2c(=O)n(CC(=O)N(C(C)C)C(C)C)nc12`?
EP2 modulator: -18; EP2 antag: 6

What do the screens show for `Cc1ccc(C)c2[nH]c(=O)c(C(c3nnnn3C(C)(C)C)N3CCc4ccccc43)cc12` (configuration not stated)?
EP2 modulator: 31; EP2 antag: 21

What do the screens show for `CC(C)c1cc(C(F)(F)F)nc(NNc2nc(C(C)C)cc(C(F)(F)F)n2)n1`?
EP2 modulator: 42; EP2 antag: 48*

How did O=C(Nc1sc(NC(=O)c2ccco2)nc1-c1cccs1)c1ccccc1 do in these assays?
EP2 modulator: -19; EP2 antag: 8

How did N#Cc1c(N)sc(=S)c2c1CCCC2 do in these assays?
EP2 modulator: 14; EP2 antag: 64*; RBBP9 inh: -8; ABCB1 inh: -1; ABCG2 inh: -3

How did CN(C)c1ncc(S(=O)(=O)c2ccc(Cl)cc2)c(-c2ccc(Cl)cc2Cl)n1 do in these assays?
EP2 modulator: 36; RBBP9 inh: -8; ABCB1 inh: 0; ABCG2 inh: 2

How did Cc1sc2ncn3c(=O)n(CC(=O)N(C)C4CCCCC4)nc3c2c1C do in these assays?
EP2 modulator: -46

How did c1ccc(CN2COc3c(ccc4c5c(ccc34)CN(Cc3ccccc3)CO5)C2)cc1 do in these assays?
EP2 modulator: 13; EP2 antag: 42*

Results for CCOc1ccccc1N(CC(=O)N1CCCCC1)S(C)(=O)=O ?
EP2 modulator: -3; EP2 antag: 10

What do the screens show for `O=C(Nc1ccc(Nc2ccc3c(c2)C(=O)c2ccccc2C3=O)c2c1C(=O)c1ccccc1C2=O)c1ccccc1`?
EP2 modulator: -15; EP2 antag: 44*

What do the screens show for `CCOc1ccccc1C(=O)Nc1nc2c(s1)C(=O)CC(C)(C)C2`?
EP2 modulator: -22; EP2 antag: 69*

What do the screens show for `O=C1CCCC2=C1C(O)(C(F)(F)F)C(=O)N2Cc1ccccc1` (configuration not stated)?
EP2 modulator: -4; EP2 antag: 4; RBBP9 inh: -3; ABCB1 inh: 0; ABCG2 inh: 14

What do the screens show for `CC[n+]1c(/C=C2/Sc3ccc(OC)cc3N2C)ccc2cc(OC)ccc21`?
EP2 modulator: -103; EP2 antag: 123*

Results for CCCN(CCC)C(=O)CSc1nc2ccccc2c(=O)n1C1CCCC1 ?
EP2 modulator: 34; EP2 antag: 14; RBBP9 inh: 12; ABCB1 inh: 52*; ABCG2 inh: 44

Results for CCOC(=O)/C(C#N)=C\c1cn(C)c2ccccc12 ?
EP2 modulator: 20; EP2 antag: 7; RBBP9 inh: -4; ABCB1 inh: 1; ABCG2 inh: 7

Results for CC(OC(=O)C1CC(=O)N(c2ccc(Br)cc2)C1)C(=O)c1ccccc1 (configuration not stated) ?
EP2 modulator: -17; EP2 antag: 11

Results for Cc1ccccc1CCN(Cc1cc2c(C)ccc(C)c2[nH]c1=O)C(=O)c1ccncc1 ?
EP2 modulator: -61; EP2 antag: 25

Results for CC1CCCC/C1=N\NC(=S)Nc1ccccc1 (configuration not stated) ?
EP2 modulator: -1; EP2 antag: 15; RBBP9 inh: -1; ABCB1 inh: 1; ABCG2 inh: 9

What do the screens show for `Cc1ccc(-n2c(C)nc3oc4ccccc4c(=O)c3c2=O)cc1`?
EP2 modulator: 16; EP2 antag: 16; RBBP9 inh: -7; ABCB1 inh: 0; ABCG2 inh: 1

Results for Cc1ccccc1NC(=S)N/N=C1\CC(C)(C)Oc2ccc(O)cc21 ?
EP2 modulator: 5; EP2 antag: 10; RBBP9 inh: 3; ABCB1 inh: 0; ABCG2 inh: 1

How did COc1cccc(NC(=O)Nc2ccc3c(c2)N(C)C(=O)CS3)c1 do in these assays?
EP2 modulator: -36; EP2 antag: 42*; RBBP9 inh: 0; ABCB1 inh: 0; ABCG2 inh: 0

What do the screens show for `CCc1nnc(NS(=O)(=O)c2ccc(NC(=S)NC(=O)/C=C/c3ccc(F)cc3)cc2)s1`?
EP2 modulator: -11; EP2 antag: 133*; RBBP9 inh: 2; ABCB1 inh: -1; ABCG2 inh: -3

What do the screens show for `CC(=O)O[C@H]1CC[C@@]2(C)C(=CC[C@H]3[C@H]2CC[C@]2(C)[C@@H]4[C@@H](C)[C@]5(CC[C@H](C)CN5)O[C@@H]4C[C@@H]32)C1`?
EP2 modulator: 11; EP2 antag: 45*

What do the screens show for `O=C1c2ccccc2-c2ccc(N(Cc3ccc(Br)cc3)Cc3ccc(Br)cc3)cc21`?
EP2 modulator: 18; EP2 antag: 47*

What do the screens show for `CSc1nc(Oc2ccc(Cl)cc2)c2sccc2n1`?
EP2 modulator: 64*; EP2 antag: 11; RBBP9 inh: -4; ABCB1 inh: 0; ABCG2 inh: 2

How did CO[C@@H]1/C=C\O[C@]2(C)Oc3c(C)c(O)c4c(O)c(cc(O)c4c3C2=O)NC(=O)C(C)=C/C=C\[C@H](C)[C@@H](O)[C@H](C)[C@H](O)[C@H](C)[C@H](OC(C)=O)[C@@H]1C do in these assays?
EP2 modulator: 38; EP2 antag: 45*

What do the screens show for `CC(C)(C)c1nc(SCC(=O)c2ccc(F)cc2)c2ccccc2n1`?
EP2 modulator: 69*; EP2 antag: 7

Results for C=C[C@]1(C)C[C@H](OC(=O)CO)[C@]2(C)C3C(=O)CC[C@]3(CC[C@H]2C)[C@H](C)[C@H]1O (some centres not stated) ?
EP2 modulator: -9; EP2 antag: 56*
